Results as given in the RNAGym collection of RNA variant scans (doi:10.1126/science.aae0568).
Variants at the floor of the assay were thinned out.

B1: tRNA (parent)
chain: GUUCCGUUGGCGUAAUGGUAACGCGUCUCCCUCCUAAGGAGAAGACUGCGGGUUCGAGUCCCGUACGGAACG

Variants of: B1
Assay: yeast fitness relative to wild type (ratio to wild type); higher = fitter; tRNA-Arg(CCU), competitive growth, 37 C, YPD
Summary of the method: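 Variants of the tRNA-Arg(CCU) gene were chemically synthesised with a 3% per-site mutation rate across 69 sites and placed at the native genomic locus in Saccharomyces cerevisiae. Six parallel replicates of the pooled strains were competed in YPD at 37°C for 24 hours, and gene amplicons from the start and end populations were read by 100-nucleotide paired-end sequencing. Darwinian fitness relative to wild type was derived from changes in genotype frequencies. Genotypes required ≥ 100 starting reads, and estimates < 0.5 were set to 0.5.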
For A21G G23A C66G, the yeast fitness was ≤ 0.5. A21G G39A U54C gave a yeast fitness of 0.589. Work on A21G G44C A69U yielded a yeast fitness of 0.681. With A21G G50A C55U U64C the yeast fitness was ≤ 0.5. Variant A21G G56A has a yeast fitness of 1.08. For A21G G56U G58C, the yeast fitness was 0.661. A21G G58C U59C showed a yeast fitness of 0.961. With A21G G67U A70U the yeast fitness was 0.607. A21G G68C showed a yeast fitness of 0.949. For A21G G68U, the yeast fitness was 1.07. For A21G U26C C27G G48C G67A, the yeast fitness was ≤ 0.5. A21G U26C G48C gave a yeast fitness of 0.615. With A21G U28A C29U G58A the yeast fitness was 0.528. For A21G U28G C62G, the yeast fitness was ≤ 0.5. In the case of A21G U32A C66U, the yeast fitness is reported as 0.512. For A21G U32C A65U G68A, the yeast fitness was 0.63. In the case of A21G U32C C34A C55A A69C, the yeast fitness is reported as ≤ 0.5. A21G U32C U59G C61U C66U A70C showed a yeast fitness of 0.572. With A21G U35C C66A the yeast fitness was ≤ 0.5. In the case of A21G U35G A57C G67C, the yeast fitness is reported as ≤ 0.5. With A21G U47C C49U the yeast fitness was 0.773. A21G U47G gave a yeast fitness of 0.525. Variant A21G U59C has a yeast fitness of 0.883. For A21G U59C A65U G67C A70C, the yeast fitness was ≤ 0.5. With A21U A36C G39A the yeast fitness was 0.58. A21U A37U showed a yeast fitness of 0.672. For A21U A37U A40U G50C, the yeast fitness was ≤ 0.5. With A21U A37U A40U G50C G56C the yeast fitness was ≤ 0.5. A21U A37U C60G gave a yeast fitness of 0.608. Variant A21U A40C has a yeast fitness of 0.727. For A21U A40C A42U C49U G50C G63A C66U, the yeast fitness was ≤ 0.5. In the case of A21U A42C U47G G63A A69U, the yeast fitness is reported as ≤ 0.5. With A21U A42G C62A the yeast fitness was ≤ 0.5. With A21U A42G U59A C60A A69U the yeast fitness was ≤ 0.5. In the case of A21U A42U C66U, the yeast fitness is reported as ≤ 0.5. In the case of A21U A42U G44C C60G C62G, the yeast fitness is reported as ≤ 0.5. In the case of A21U A43G, the yeast fitness is reported as 0.752. Variant A21U A65U has a yeast fitness of 0.793. In the case of A21U A69C A70G, the yeast fitness is reported as 0.594. Variant A21U A70U has a yeast fitness of 0.754. A21U C22A G50C showed a yeast fitness of 0.575. With A21U C22G C66U the yeast fitness was 0.568. In the case of A21U C22G U59C, the yeast fitness is reported as ≤ 0.5. Variant A21U C22U A42C A43U G44C A65C has a yeast fitness of 0.663. With A21U C22U A43G the yeast fitness was ≤ 0.5. For A21U C22U G48C A65G C66U, the yeast fitness was ≤ 0.5. Variant A21U C24G C49A U54G has a yeast fitness of 0.56. With A21U C24G U28A U59A the yeast fitness was ≤ 0.5. With A21U C24U A37U G51U the yeast fitness was ≤ 0.5. With A21U C27G C33U C34A C66U the yeast fitness was ≤ 0.5. With A21U C27G C33U C34A G51C A57C the yeast fitness was ≤ 0.5. Variant A21U C29A has a yeast fitness of 0.751. A21U C29G C49G gave a yeast fitness of 0.519. In the case of A21U C29U C31U U54C A70G, the yeast fitness is reported as ≤ 0.5. With A21U C29U G48A U54C the yeast fitness was ≤ 0.5. For A21U C30A, the yeast fitness was 0.757. With A21U C30G C31U G48C the yeast fitness was 0.753. In the case of A21U C31A C61U, the yeast fitness is reported as ≤ 0.5. For A21U C31A G39C C66U, the yeast fitness was ≤ 0.5. Work on A21U C31G A40U G50C C61A C66U yielded a yeast fitness of 0.513. In the case of A21U C31G C33G, the yeast fitness is reported as ≤ 0.5. With A21U C31U A57U the yeast fitness was ≤ 0.5. With A21U C33U G38A A45U C62U the yeast fitness was ≤ 0.5. For A21U C34A G56C G63A U64C G67C, the yeast fitness was ≤ 0.5. In the case of A21U C34A U54A C62A A70G, the yeast fitness is reported as ≤ 0.5. With A21U C34G A42U C61U the yeast fitness was ≤ 0.5. In the case of A21U C34G G51C G63C A65C, the yeast fitness is reported as ≤ 0.5. In the case of A21U C34G G52A C61A, the yeast fitness is reported as 0.553. For A21U C34G G56A, the yeast fitness was ≤ 0.5. Work on A21U C34G U35C yielded a yeast fitness of 0.785. In the case of A21U C46G U47C G56A C60A, the yeast fitness is reported as ≤ 0.5. Work on A21U C49G yielded a yeast fitness of 0.618. For A21U C49U U54A, the yeast fitness was ≤ 0.5. A21U C55G showed a yeast fitness of 0.527. With A21U C61A G67A the yeast fitness was ≤ 0.5. With A21U C62U C66G the yeast fitness was ≤ 0.5. A21U C66A gave a yeast fitness of 0.574. In the case of A21U G23A A37U, the yeast fitness is reported as ≤ 0.5. For A21U G23C C62A, the yeast fitness was ≤ 0.5. With A21U G25A G56C the yeast fitness was ≤ 0.5. In the case of A21U G38C A43U G50A A65C, the yeast fitness is reported as ≤ 0.5. Work on A21U G44A yielded a yeast fitness of 0.782. In the case of A21U G44C G58A A65G, the yeast fitness is reported as ≤ 0.5. For A21U G48C, the yeast fitness was 0.586. A21U G48C C55A C66G G67C gave a yeast fitness of 0.526. With A21U G48C C55A C66U the yeast fitness was ≤ 0.5. For A21U G50C C61G A70U, the yeast fitness was ≤ 0.5. With A21U G52A C62G the yeast fitness was ≤ 0.5. With A21U G67C the yeast fitness was 0.645. With A21U G67U the yeast fitness was 0.742. A21U G68U showed a yeast fitness of 0.752. For A21U U28A A40U C55A A70G, the yeast fitness was ≤ 0.5. For A21U U28G G56A, the yeast fitness was ≤ 0.5. For A21U U32C A45U G67C, the yeast fitness was ≤ 0.5. With A21U U35C G51C the yeast fitness was ≤ 0.5. With A21U U54A C61U the yeast fitness was ≤ 0.5. A21U U54A G56C A70G showed a yeast fitness of 0.576. With A21U U54C the yeast fitness was 0.703. With C22A A36G the yeast fitness was 0.8. With C22A A40C G50C G67C the yeast fitness was ≤ 0.5. For C22A A40G C60G A70G, the yeast fitness was ≤ 0.5. C22A A45C showed a yeast fitness of 0.665. In the case of C22A A45C U54C, the yeast fitness is reported as 0.522. With C22A A57U the yeast fitness was 0.606. Variant C22A A65U has a yeast fitness of 0.849. With C22A C24A the yeast fitness was 0.54. With C22A C24G A36C the yeast fitness was ≤ 0.5. For C22A C24G A36G G39C G56A, the yeast fitness was ≤ 0.5. For C22A C24G A65U A69C, the yeast fitness was ≤ 0.5. For C22A C24G A69U, the yeast fitness was ≤ 0.5. Work on C22A C24G G56C yielded a yeast fitness of 0.786. For C22A C24G U32C C34U, the yeast fitness was ≤ 0.5. With C22A C24G U53A the yeast fitness was ≤ 0.5. Variant C22A C24U C30U C31G has a yeast fitness of 0.531. With C22A C24U G58C C62G the yeast fitness was ≤ 0.5. With C22A C27G G38C A43C C66U A69G the yeast fitness was ≤ 0.5. Work on C22A C27G G41A C62A yielded a yeast fitness of 0.655. C22A C27U showed a yeast fitness of 0.976. For C22A C29G C61U, the yeast fitness was ≤ 0.5. In the case of C22A C29G G58A G67C, the yeast fitness is reported as ≤ 0.5. For C22A C29U C55U, the yeast fitness was 0.579. For C22A C29U C62G, the yeast fitness was ≤ 0.5. With C22A C29U U53A C66U the yeast fitness was ≤ 0.5. In the case of C22A C30U C31G A57C A65C A70C, the yeast fitness is reported as ≤ 0.5. For C22A C30U C31G C61U A69C, the yeast fitness was ≤ 0.5. C22A C30U C49U C66U gave a yeast fitness of 0.601. For C22A C31A U53C A57C C60U, the yeast fitness was ≤ 0.5. C22A C31G C46A C49U U54C G68A showed a yeast fitness of 0.581. In the case of C22A C31G G41C G63C A70U, the yeast fitness is reported as ≤ 0.5. With C22A C31G U35C the yeast fitness was ≤ 0.5. With C22A C31U C34G the yeast fitness was 0.536. For C22A C33G A43C, the yeast fitness was 0.55. For C22A C33G A43C C49U U64C, the yeast fitness was ≤ 0.5. Variant C22A C49U C55A has a yeast fitness of 0.656. With C22A C49U G51C the yeast fitness was ≤ 0.5. C22A C60A showed a yeast fitness of 0.659. C22A C61A gave a yeast fitness of 0.611. For C22A G23A C33U A42U A69U, the yeast fitness was ≤ 0.5. For C22A G23C C34U A36G A40U G67A, the yeast fitness was ≤ 0.5. C22A G25A A69C gave a yeast fitness of 0.784. Work on C22A G25A U64A yielded a yeast fitness of 0.629. With C22A G39C A43U U53C U54A the yeast fitness was ≤ 0.5. In the case of C22A G41A C46U C66U, the yeast fitness is reported as 0.716. With C22A G41C A65C the yeast fitness was ≤ 0.5. In the case of C22A G50C A65G, the yeast fitness is reported as ≤ 0.5. For C22A G63C A65C, the yeast fitness was ≤ 0.5. With C22A G68A the yeast fitness was 0.869. C22A G68C showed a yeast fitness of 0.822. Work on C22A G68U yielded a yeast fitness of 0.825. Variant C22A U26A has a yeast fitness of 0.949. For C22A U26A A36U G56C C60G, the yeast fitness was ≤ 0.5. For C22A U26A C29G C34G G50C U64C, the yeast fitness was ≤ 0.5. With C22A U26A C66U the yeast fitness was 0.582. C22A U28C G67A gave a yeast fitness of 0.538. In the case of C22A U32C A37C A65G, the yeast fitness is reported as ≤ 0.5. In the case of C22A U32C C66U, the yeast fitness is reported as 0.503. In the case of C22A U35A G58A, the yeast fitness is reported as ≤ 0.5. With C22A U35G the yeast fitness was 0.631. C22A U53C gave a yeast fitness of 0.764. For C22G A36C G68C, the yeast fitness was ≤ 0.5. C22G A36C U47A showed a yeast fitness of 0.552. With C22G A37G A45C G51U the yeast fitness was ≤ 0.5. Work on C22G A40C yielded a yeast fitness of 0.68. For C22G A42G C60A, the yeast fitness was ≤ 0.5. In the case of C22G A43G C55U U64G, the yeast fitness is reported as ≤ 0.5. In the case of C22G A45C C61U A65G, the yeast fitness is reported as ≤ 0.5. In the case of C22G A45C G52C A57U, the yeast fitness is reported as 0.549.
